# Screens (PubChem BioAssay)
# RORA act: activates the human nuclear receptor RORA | P35398 | CHO-K1 Gal4-RORA LBD luciferase reporter, luminescence; percent increase over mock-subtracted basal signal | activation, % at 10 µM | actives 1.5% (n = 65,000) | AID 560;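 active = activation above the mean of all tested compounds plus 3 SD, cut at about 49% in these data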;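 also: 0% = DMSO-treated RORA cells and 100% = added signal equal to DMSO minus mock-transfected cells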
# S1P1 ag-PAM: agonists and agonism potentiators of human S1P1 receptor; P21453; S1P1 CRE-bla cells, forskolin, beta-lactamase FRET, potentiator mode; S1P1 agonist co-added at EC20, 2 nM; 100% = saturating reference agonist, 0% = basal; activation, % at 9.5 µM; actives 0.57% (n = 56,000); AID 449;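 active = activation above a cutoff set at the mean activation of all tested compounds plus 3 SD, cut at about 54% in these data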;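 also: forskolin at 4 µM as EC80 and the EC20 agonist is SEW2871; 100% = SEW2871 at its EC100 plus forskolin at EC80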
# M1 ag: agonists of M1 muscarinic receptor; AID 626; actives 3% (n = 64,000); CHO-M1 cells, Fluo-4 calcium fluorescence, agonist mode; active compounds read high; B-score at 10 µM;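 active = fluorescence rise, raw or as B-score row- and column-corrected plate score, outside the 99.7% band of its plate's samples, either direction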
# S1P3 ag: agonists of human S1P3 receptor; Q99500; S1P3 NFAT-BLA reporter cells, agonism, FRET ratio; relative to 1 µM S1P, basal subtracted; AID 373; actives 0.1% (n = 60,000); activation, % at 4.5 µM;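 active = activation above the screen-wide mean plus 3 SD, cut at about 4.5% in these data, passing the limit was not always enough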
#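 Measure – % activation relative to 1 µM S1P (100%), per plate · System – stable CHO line with human S1P3, Gα16, NFAT-BLA reporter · Timing – cells plated overnight, compound 4 h 37 °C, substrate 2 h RT · Technique – fluorescent BLA substrate, ex 405 nm, em 460/535 nm ratio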
# M1 antagonist: M1 muscarinic receptor (rat) antagonism | CHO-M1 cells, Fluo-4 calcium, ACh EC80 antagonist mode; active compounds read low | P08482 | B-score at 10 µM | actives 3.4% (n = 64,000);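 active = calcium fluorescence response, raw or row-and-column corrected B-score, differing from the plate sample mean either way at a set confidence level, mostly lower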
# SF-1 act: activators of human nuclear receptor SF-1; Q13285; CHO-K1 Gal4-SF-1 LBD luciferase reporter; % increase over DMSO SF-1-specific signal; activation, % at 10 µM; actives 1.9% (n = 65,000); AID 522;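 active = activation above the mean activation of all tested compounds plus 3 SD, cut at about 50% in these data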
# Target sequence (Q13285 whole entry, looked up, the tested form may be a part): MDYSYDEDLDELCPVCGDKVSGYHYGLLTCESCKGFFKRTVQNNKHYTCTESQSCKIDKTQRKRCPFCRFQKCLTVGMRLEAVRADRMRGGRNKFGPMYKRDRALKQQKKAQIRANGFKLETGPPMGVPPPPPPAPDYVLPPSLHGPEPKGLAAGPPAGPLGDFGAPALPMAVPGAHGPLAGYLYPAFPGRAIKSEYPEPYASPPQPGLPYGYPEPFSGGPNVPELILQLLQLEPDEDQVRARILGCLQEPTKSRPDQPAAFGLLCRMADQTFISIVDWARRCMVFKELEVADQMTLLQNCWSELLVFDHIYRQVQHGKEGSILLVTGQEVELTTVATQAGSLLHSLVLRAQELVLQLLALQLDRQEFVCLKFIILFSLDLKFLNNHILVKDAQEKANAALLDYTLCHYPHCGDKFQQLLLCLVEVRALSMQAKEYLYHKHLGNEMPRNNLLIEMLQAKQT
#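 Test system: transient Gal4-SF-1 LBD reporter, CHO-K1; Amount: 4,000 CHO-K1 cells per well; Doses: 10 µM only; Timing: compound exposure 20 h at 37 °C; Signal: luciferase light emission; Read-out basis: percent activation relative to DMSO median and mock-transfected background; Control set: DMSO negative control and −SF1 background wells; Replicates: one test per compound.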
# M1 agonist conf: confirmation of rat M1 muscarinic receptor agonists. CHO-M1 cells, Fluo-4 calcium fluorescence, agonist mode; actives lie on both sides. actives 19% (n = 1,700). fluorescence change (max-min) at 10 µM. shares compounds with M1 ag;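 active = fluorescence change differs from the solvent-only DMSO control mean at a set confidence level in both duplicate runs; inconclusive = differs from solvent-only control mean in just one of two runs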;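 also: an EC20 dose of acetylcholine follows compound addition during the same imaging run; raw fluorescence intensity difference in instrument units with no normalization to controls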
# M4 ag counter: activates rat M4 receptor in counter-screen for M1 agonists; shares compounds with M1 ag; CHO M4/Gqi5 cells, Fluo-4 calcium fluorescence, agonist mode; actives lie on both sides; fluorescence change (max-min) at 10 µM; actives 9% (n = 1,700);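 active = fluorescence change differing from the plate's solvent-only control wells at 99.7% confidence in both duplicates, whether higher or lower; inconclusive = differs from solvent controls in only one of two duplicates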
# * marks the source's active call; other numbers are inactive results; u = inconclusive; x = no result given. The list is not random: actives were taken first. Their share in the collection is about 8.8%.
SMILES,RORA act,S1P1 ag-PAM,M1 ag,S1P3 ag,M1 antagonist,SF-1 act,M1 agonist conf,M4 ag counter
CCOC(=O)N1CCN(Cc2nc(-c3ccc(C)cc3)no2)CC1,1,-4,2.5*,0,0.99,1,-4.9,-11
O=C(Nc1ccc(Cc2ccncc2)cc1)c1ccco1,32,-21,-0.39,0,-0.95,37,x,x
Cc1c(NC(=O)c2cc(-c3cccs3)on2)c(=O)n(-c2ccccc2)n1C,22,-19,0.12,-1,-0.82,-7,x,x
Cc1cc(S(=O)(=O)NCC(=O)O)ccc1F,3,2,5*,0,0.24,12,-12,-17
COc1cccc(NC=C2C(=O)OC3(CCCCC3)OC2=O)c1,-6,x,2.7*,x,-0.46,17,-11,-44
COc1ccc(OC)c(S(=O)(=O)N2CCC(C(=O)NCc3ccccc3)CC2)c1,-20,-30,0.33,-1,0.45,3,x,x
CCc1nnc(NC=C2C(=O)OC(C)(C)OC2=O)s1,10,-1,-0.44,0,-0.75,-5,x,x
O=C(CSc1ccc2nnc(-c3ccccn3)n2n1)N1CCN(c2ccccc2)CC1,-5,4,3.3*,0,-0.58,8,-8.5,u
COc1ccc(CCn2c(C)cc3c(c2=O)C(c2ccc4c(c2)OCO4)C(C#N)=C(N)O3)cc1OC (stereo not given),17,-10,-0.063,-4,-0.21,47,x,x
O=C(N1CCC(O)(c2cccnc2)CC1)C12CC3CC(CC(C3)C1)C2,-6,17,-0.017,-1,-0.16,-8,x,x
CCc1ccc(-c2cn3nc(C)c(C)nc3n2)cc1,-86,-14,7.3*,0,1.3,-81,89*,39
COc1ccc(-c2noc(CCC(=O)Nc3ccc4c(c3)OCCO4)n2)cc1,-11,x,3.7*,x,-2*,16,20,-11
COCCNC(=O)C(c1ccc(C)o1)N(CC1CCCO1)C(=O)Cn1nnc2ccccc21 (stereo not given),-10,-4,1.9*,0,-0.031,3,u,-50
O=S1(=O)CCC(SCc2nc3sccn3c2Br)C1 (stereo not given),-21,-9,-0.95,-1,0.32,8,x,x
CC(C)(C)NC(=O)CSc1nnc(C2CC2)n1Cc1ccccc1,12,-2,0.13,-1,-0.46,-3,x,x
CC(NC(=O)CC1Nc2ccccc2NC1=O)c1ccccc1 (stereo not given),1,6,-0.64,0,-0.17,2,x,x
COCCCNC(=O)CCCn1c(=O)[nH]c2ccccc2c1=O,-11,-11,2*,0,0.23,-7,-20,-47
O=C1NCC2=C1C(c1ccc(Br)cc1)Nc1ccccc1N2 (stereo not given),x,x,0.0026,x,2.8,x,x,x
COc1ccc(OC)c2[nH]c(=O)c(CCNC(=O)c3cc4ccccc4o3)cc12,-9,-8,2.5*,0,-1.1,-1,-6.8,-22
CCCCN(C(=O)NC(=O)Nc1nc2ccc(OC)cc2s1)S(C)(=O)=O,-4,x,-0.35,x,0.42,3,x,x
CCOC(=O)C1CCCN(C(=O)CNC(=O)Cn2ccc3ccccc3c2=O)C1 (stereo not given),-21,x,0.45,x,0.93,9,x,x
CCOC(=O)N1CCN(C(=O)c2oc3ccc(S(=O)(=O)N4CCOCC4)cc3c2C)CC1,14,x,0.17,x,-0.27,1,x,x
Cc1ccc(/C=c2\sc3nc(-c4cccs4)nn3c2=O)o1,5,-11,46*,-1,0.3,-12,39,48
Cc1cc(C(=O)Nc2nc3c(s2)CCCC3)cs1,-22,16,0.014,-1,-0.45,3,x,x
CC(=O)c1cccc(NC(=O)C2CCCN(S(=O)(=O)c3cccc4cccnc34)C2)c1 (stereo not given),6,-8,6.6*,-1,-0.016,13,-26*,u
SMILES,RORA act,S1P1 ag-PAM,M1 ag,S1P3 ag,M1 antagonist,SF-1 act,M1 agonist conf,M4 ag counter
C=CCN=C1SCC(=O)N1S(=O)(=O)c1ccc(C)cc1,-33,-7,3.5*,0,-0.2,-2,-15,-45
CC(c1nnc(SCC(=O)NC(=O)NCc2ccco2)n1-c1ccc(Cl)cc1)N(C)C (stereo not given),11,7,0.006,2,0.051,3,x,x
O=C(c1ccco1)N1CCN(c2ncnc3c2cnn3-c2ccccc2)CC1,24,-2,0.25,-2,-0.25,24,x,x
Cc1noc(C)c1S(=O)(=O)N1CCC(C(=O)Nc2ccc(OC(F)(F)F)cc2)CC1,-14,x,-0.54,x,2,-3,x,x
N#Cc1c(-c2ccc3c(c2)OCO3)csc1N,38,-5,3.2*,-1,-0.048,36,-0.042,-29
CCC(=O)N1CCN(c2ccccc2NC(=O)COc2cccc(C)c2)CC1,15,x,2.6,0,-0.6,-3,x,x
CCCC(=O)c1ccc(N2CCN(C(=O)c3ccccc3Br)CC2)c(F)c1,-1,98*,3.1*,-2,-3.2*,-30,u,-46
CSc1nc2ccc(S(=O)(=O)Nc3c(C)n(C)n(-c4ccccc4)c3=O)cc2s1,-6,x,6.1*,0,-2.8*,3,u,-87
COc1cccc(C(c2nnnn2Cc2ccc(F)cc2)N2CCC(C(N)=O)CC2)c1OC (stereo not given),-18,5,0.52,0,-0.42,11,x,x
O=C(Cc1c(O)c2ccccc2[nH]c1=O)NC1CCCCCC1,-1,-20,-0.28,0,-0.74,-22,x,x
Cc1cc(=O)oc2cc(OCC(=O)OCc3nnc(-c4ccccc4)o3)ccc12,-10,6,37*,2,-0.17,6,-4.5,-21
CCc1nc(C)cn1S(=O)(=O)c1cc(C)c(OC)cc1C,-10,-5,-3.7*,0,0.013,-7,u,u
CC1CC(=O)C=C(O)C1C(=O)OC(C)(C)C (stereo not given),-19,-43,1.4,2,0.032,-8,x,x
CCOC(=O)C1CCN(c2nc(-c3ccccc3)nc3c2oc2ccccc23)CC1,-16,3,5.8*,0,0.01,-14,-15,-29
c1ccc(-c2nnc(SCc3cn4ccsc4n3)o2)cc1,42,-8,39*,0,-0.42,16,-13,-40
